{"source": "BindingDB's records for doi:10.1021/acs.jnatprod.7b00271", "about": "(University of Eastern Piedmont, 2017)", "key": {"[1]": {"target": "T1, Nuclear factor erythroid 2-related factor 2 (Homo sapiens, UniProt Q16236)", "T1 sequence (Q16236 whole entry)": "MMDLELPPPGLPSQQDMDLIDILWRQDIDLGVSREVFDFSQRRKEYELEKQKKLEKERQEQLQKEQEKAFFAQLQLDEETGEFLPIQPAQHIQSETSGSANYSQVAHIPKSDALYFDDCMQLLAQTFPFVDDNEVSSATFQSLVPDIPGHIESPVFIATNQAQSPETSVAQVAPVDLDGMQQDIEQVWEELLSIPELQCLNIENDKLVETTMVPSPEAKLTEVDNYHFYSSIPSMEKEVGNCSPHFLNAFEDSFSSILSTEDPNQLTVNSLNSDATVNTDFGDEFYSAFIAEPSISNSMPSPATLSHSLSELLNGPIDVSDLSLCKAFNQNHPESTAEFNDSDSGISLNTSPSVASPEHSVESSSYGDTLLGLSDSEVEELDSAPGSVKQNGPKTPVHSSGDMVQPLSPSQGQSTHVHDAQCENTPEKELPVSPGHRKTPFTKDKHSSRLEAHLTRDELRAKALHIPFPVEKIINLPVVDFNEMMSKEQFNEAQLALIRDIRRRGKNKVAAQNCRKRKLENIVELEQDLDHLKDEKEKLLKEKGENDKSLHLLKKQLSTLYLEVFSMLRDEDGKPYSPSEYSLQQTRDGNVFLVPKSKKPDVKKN", "test": "Activation of Nrf2 (unknown origin) expressed in human HaCaT-ARE-luc cells after 6 hrs by luciferase reporter gene assay", "how_it_was_run": "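HaCaT-ARE-Luc keratinocytes in DMEM with 10% FBS, 37 °C, 5% CO2, exposed to compounds for 6 h. Cells then washed with PBS and lysed (Tris-phosphate pH 7.8, MgCl2, DTT, Triton X-100, glycerol, 15 min RT). Luciferase RLU read on the supernatant and EC50 derived. Mean of at least five independent experiments.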"}, "[2]": {"target": "Signal transducer and activator of transcription 3 (Homo sapiens, UniProt P40763)", "sequence (P40763 whole entry)": "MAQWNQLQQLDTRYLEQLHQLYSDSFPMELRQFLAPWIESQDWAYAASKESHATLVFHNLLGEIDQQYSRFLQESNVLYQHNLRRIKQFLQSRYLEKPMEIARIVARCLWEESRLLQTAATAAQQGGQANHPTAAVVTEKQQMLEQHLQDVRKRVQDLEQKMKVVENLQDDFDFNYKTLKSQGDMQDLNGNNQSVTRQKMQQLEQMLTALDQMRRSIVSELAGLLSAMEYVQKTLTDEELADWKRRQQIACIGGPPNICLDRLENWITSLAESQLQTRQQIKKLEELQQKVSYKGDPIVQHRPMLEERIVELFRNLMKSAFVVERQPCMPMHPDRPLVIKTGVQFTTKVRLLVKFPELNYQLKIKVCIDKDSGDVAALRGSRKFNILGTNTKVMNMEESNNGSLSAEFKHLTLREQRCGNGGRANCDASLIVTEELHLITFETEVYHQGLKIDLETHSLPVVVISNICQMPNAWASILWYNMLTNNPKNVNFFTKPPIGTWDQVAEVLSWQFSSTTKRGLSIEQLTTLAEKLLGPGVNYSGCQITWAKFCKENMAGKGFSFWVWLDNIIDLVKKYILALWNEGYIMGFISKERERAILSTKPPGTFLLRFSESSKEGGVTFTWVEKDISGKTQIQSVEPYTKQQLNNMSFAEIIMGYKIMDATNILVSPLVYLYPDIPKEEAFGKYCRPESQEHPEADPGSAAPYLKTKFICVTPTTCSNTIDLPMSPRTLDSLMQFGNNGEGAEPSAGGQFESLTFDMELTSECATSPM", "test": "Inhibition of IFN-gamma stimulated STAT3 (unknown origin) expressed in human HeLa cells after 6 hrs by luciferase reporter gene assay", "how_it_was_run": "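HeLa-STAT3-Luc cells stimulated with γIFN (20 IU/mL) with or without compounds for 6 h. PBS-washed cells lysed 15 min at room temperature and luciferase RLU measured. Values expressed as percent inhibition of IFN-γ-induced activity (taken as 100%). Mean of at least five independent experiments.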"}}}
{"compound": "COC(=O)[C@]12CCC(C)(C)C[C@H]1C1=CC[C@@H]3[C@@]4(C)C=C(I)C(=O)C(C)(C)[C@@H]4CC[C@@]3(C)[C@]1(C)CC2", "values": [{"measurement": "EC50", "setting": "[1]", "value": "> 25", "unit": "µM"}, {"measurement": "IC50", "setting": "[2]", "value": "> 25", "unit": "µM"}]}
{"compound": "COC(=O)[C@]12CCC(C)(C)C[C@H]1C1=CC[C@@H]3[C@@]4(C)CC(C#N)=C(O)C(C)(C)[C@@H]4CC[C@@]3(C)[C@]1(C)CC2", "values": [{"measurement": "EC50", "setting": "[1]", "value": "> 25", "unit": "µM"}, {"measurement": "IC50", "setting": "[2]", "value": "> 25", "unit": "µM"}]}
{"compound": "COC(=O)[C@]12CCC(C)(C)C[C@H]1C1=CC[C@@H]3[C@@]4(C)C=C(c5ccc(C#N)cc5)C(=O)C(C)(C)[C@@H]4CC[C@@]3(C)[C@]1(C)CC2", "values": [{"measurement": "EC50", "setting": "[1]", "value": "> 25", "unit": "µM"}, {"measurement": "IC50", "setting": "[2]", "value": "> 25", "unit": "µM"}]}
{"compound": "COC(=O)[C@]12CCC(C)(C)C[C@H]1C1=CC[C@@H]3[C@@]4(C)CCC(=O)C(C)(C)[C@@H]4CC[C@@]3(C)[C@]1(C)CC2", "values": [{"measurement": "EC50", "setting": "[1]", "value": "> 25", "unit": "µM"}, {"measurement": "IC50", "setting": "[2]", "value": "> 25", "unit": "µM"}]}
{"compound": "COC(=O)[C@]12CCC(C)(C)C[C@H]1C1=CC[C@@H]3[C@@]4(C)C=C(Br)C(=O)C(C)(C)[C@@H]4CC[C@@]3(C)[C@]1(C)CC2", "values": [{"measurement": "EC50", "setting": "[1]", "value": 11.5, "unit": "µM"}, {"measurement": "IC50", "setting": "[2]", "value": "> 25", "unit": "µM"}]}
{"compound": "COC(=O)[C@]12CCC(C)(C)C[C@H]1C1=CC[C@@H]3[C@@]4(C)C=C(c5ccccc5)C(=O)C(C)(C)[C@@H]4CC[C@@]3(C)[C@]1(C)CC2", "values": [{"measurement": "EC50", "setting": "[1]", "value": "> 25", "unit": "µM"}, {"measurement": "IC50", "setting": "[2]", "value": "> 25", "unit": "µM"}]}
{"compound": "COC(=O)[C@]12CCC(C)(C)C[C@H]1C1=CC[C@@H]3[C@@]4(C)C=C(C#Cc5ccccc5)C(=O)C(C)(C)[C@@H]4CC[C@@]3(C)[C@]1(C)CC2", "values": [{"measurement": "EC50", "setting": "[1]", "value": "> 25", "unit": "µM"}, {"measurement": "IC50", "setting": "[2]", "value": "> 25", "unit": "µM"}]}
{"compound": "COC(=O)C1=C[C@]2(C)[C@H]3CC=C4[C@@H]5CC(C)(C)CC[C@]5(C(=O)OC)CC[C@@]4(C)[C@]3(C)CC[C@H]2C(C)(C)C1=O", "values": [{"measurement": "EC50", "setting": "[1]", "value": "> 25", "unit": "µM"}, {"measurement": "IC50", "setting": "[2]", "value": "> 25", "unit": "µM"}]}
{"compound": "COC(=O)[C@]12CCC(C)(C)C[C@H]1C1=CC[C@@H]3[C@@]4(C)C=C(OC(C)=O)C(=O)C(C)(C)[C@@H]4CC[C@@]3(C)[C@]1(C)CC2", "values": [{"measurement": "EC50", "setting": "[1]", "value": "> 25", "unit": "µM"}, {"measurement": "IC50", "setting": "[2]", "value": "> 25", "unit": "µM"}]}
{"compound": "COC(=O)[C@]12CCC(C)(C)C[C@H]1C1=CC[C@@H]3[C@@]4(C)Cc5cnoc5C(C)(C)[C@@H]4CC[C@@]3(C)[C@]1(C)CC2", "values": [{"measurement": "EC50", "setting": "[1]", "value": "> 25", "unit": "µM"}, {"measurement": "IC50", "setting": "[2]", "value": "> 25", "unit": "µM"}]}
{"compound": "COC(=O)[C@]12CCC(C)(C)C[C@H]1C1=CC[C@@H]3[C@@]4(C)C=CC(=O)C(C)(C)[C@@H]4CC[C@@]3(C)[C@]1(C)CC2", "values": [{"measurement": "EC50", "setting": "[1]", "value": "> 25", "unit": "µM"}, {"measurement": "IC50", "setting": "[2]", "value": "> 25", "unit": "µM"}]}
{"compound": "CCOC(=O)/C=C/C1=C[C@]2(C)[C@H]3CC=C4[C@@H]5CC(C)(C)CC[C@]5(C(=O)OC)CC[C@@]4(C)[C@]3(C)CC[C@H]2C(C)(C)C1=O", "values": [{"measurement": "EC50", "setting": "[1]", "value": "> 25", "unit": "µM"}, {"measurement": "IC50", "setting": "[2]", "value": "> 25", "unit": "µM"}]}
{"compound": "COC(=O)[C@]12CCC(C)(C)C[C@H]1C1=CC[C@@H]3[C@@]4(C)CC(C=O)=C(O)C(C)(C)[C@@H]4CC[C@@]3(C)[C@]1(C)CC2", "values": [{"measurement": "EC50", "setting": "[1]", "value": "> 25", "unit": "µM"}, {"measurement": "IC50", "setting": "[2]", "value": "> 25", "unit": "µM"}]}
{"compound": "COC(=O)[C@]12CCC(C)(C)C[C@H]1C1=CC[C@@H]3[C@@]4(C)C=C(C(=O)O)C(=O)C(C)(C)[C@@H]4CC[C@@]3(C)[C@]1(C)CC2", "values": [{"measurement": "EC50", "setting": "[1]", "value": 2.45, "unit": "µM"}, {"measurement": "IC50", "setting": "[2]", "value": 25.7, "unit": "µM"}]}
{"compound": "COC(=O)[C@]12CCC(C)(C)C[C@H]1C1=CC[C@@H]3[C@@]4(C)C=C(C#N)C(=O)C(C)(C)[C@@H]4CC[C@@]3(C)[C@]1(C)CC2", "values": [{"measurement": "EC50", "setting": "[1]", "value": 1.1, "unit": "µM"}]}
{"compound": "COC(=O)[C@]12CCC(C)(C)C[C@H]1C1=CC[C@@H]3[C@@]4(C)C=C(c5ccc(OC)cc5)C(=O)C(C)(C)[C@@H]4CC[C@@]3(C)[C@]1(C)CC2", "values": [{"measurement": "EC50", "setting": "[1]", "value": "> 25", "unit": "µM"}, {"measurement": "IC50", "setting": "[2]", "value": "> 25", "unit": "µM"}]}
{"compound": "COC(=O)[C@]12CCC(C)(C)C[C@H]1[C@H]1C(=O)C=C3[C@@]4(C)C=C(C#N)C(=O)C(C)(C)[C@@H]4CC[C@@]3(C)[C@]1(C)CC2", "note": "[CDDO-Me, 2]", "values": [{"measurement": "EC50", "setting": "[1]", "value": 0.06, "unit": "µM"}]}
{"compound": "CC1(C)CC[C@]2(C(=O)O)CC[C@]3(C)C(=CC[C@@H]4[C@@]5(C)CC[C@H](O)C(C)(C)[C@@H]5CC[C@]43C)[C@@H]2C1", "note": "[Oleanolic acid (OA)(Compound 1)]", "values": [{"measurement": "IC50", "setting": "[2]", "value": "> 50", "unit": "µM"}]}
